# From ChEMBL document CHEMBL2169827, “4-Oxo-1,4-dihydropyridines as selective CB₂ cannabinoid receptor ligands. Part 2: discovery of new agonists endowed with protective effect against experimental colitis” (J Med Chem, 2012)
# Calls of active or inactive are those of the source. The calls are words filed in the database; no cut-off is given here.
# Tests used:
# Cannabinoid receptor 1 [1] = target: T1, Cannabinoid receptor 1 (Homo sapiens, UniProt P21554); assay: Displacement of [3H]-CP55940 from human recombinant CB1 receptor expressed in CHO cells membrane by scintillation counting; format: cell membranes
# Cannabinoid receptor 2 [2] = target: T2, Cannabinoid receptor 2 (Homo sapiens, UniProt P34972); assay: Agonist activity at human recombinant CB2 receptor expressed in CHO cells membrane by [35S]-GTPgammaS assay; format: functional, cell membranes
# Cannabinoid receptor 1 [3] = target: T1, Cannabinoid receptor 1; assay: Displacement of [3H]-CP55940 from human recombinant CB1 receptor expressed in CHO cells membrane at 1 uM by scintillation counting; format: cell membranes
# Method in brief: (§1)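 Competitive radioligand displacement with [3H]-CP-55,940 at human CB1 or CB2; single-point screen at 1 μM, specific displacement recorded.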
# Cannabinoid receptor 2 [4] = target: T2, Cannabinoid receptor 2; assay: Displacement of [3H]-CP55940 from human recombinant CB2 receptor expressed in CHO cells membrane at 1 uM by scintillation counting; format: cell membranes; method in brief: as §1
# Cannabinoid receptor 2 [5] = target: T2, Cannabinoid receptor 2; assay: Displacement of [3H]-CP55940 from human recombinant CB2 receptor expressed in CHO cells membrane by scintillation counting; format: cell membranes
# Mus musculus [6] = assay: Anticolitis activity in TNBS-induced C57Bl6 mouse experimental colitis model assessed as reduction colitis macroscopic scores at 10 mg/kg, ip qd dosed 3 days before colitis induction; format: functional; parameters: scale not given: the % may be the effect or the level left; settings: route intraperitoneal
# Method in brief: (§2)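 TNBS colitis in mice; test agent given ip once daily at 10 mg/kg; mice killed three days after TNBS and colon inflammation parameters assessed; 10 mice per group, mean ± SEM, compared with TNBS plus vehicle.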
# Homo sapiens = species on record: Homo sapiens; assay: Selectivity index, ratio of Ki for human recombinant CB1 receptor to KI for human recombinant CB2 receptor
# Method in brief: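 Ki at hCB1 and hCB2 from [3H]-CP-55,940 competitive displacement; ratio CB1 Ki/CB2 Ki. Ki at CB1 determined only when 1 μM screen gave >60% displacement.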
# [7] = Intrinsic clearance in mouse liver microsomes at 1 uM; format: ADME, Microsome; settings: read-out: CLH
# Mus musculus [8] = assay: Anticolitis activity in TNBS-induced C57Bl6 mouse experimental colitis model assessed as reduction colitis histological scores at 10 mg/kg, ip qd dosed 3 days before colitis induction (reference value: 4.9 score); format: functional; settings: route intraperitoneal; method in brief: as §2
# Mus musculus [9] = assay: Effect on TNFalpha mRNA expression in TNBS-induced C57Bl6 mouse experimental colitis model at 10 mg/kg, ip qd dosed 3 days before colitis induction by real-time PCR method; format: functional, organism-based; parameters: dose 10 mg/kg; method in brief: as §2
# [10] = Fraction unbound in human plasma at 37 degC by equilibrium dialysis method; format: ADME, cell-free
# Method in brief: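 Plasma protein binding by equilibrium dialysis at 37 °C; free fraction reported.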
# [11] = Permeability from apical to basolateral side in human Caco2 cells at 10 uM incubated for 60 mins; format: ADME, cell-based; settings: Caco-2, read-out: permeability
# Method in brief: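 Caco-2 permeability: compound at 10 μM, samples at 0 and 60 min.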
# [12] = Stability in human liver microsomes assessed as compound remaining at 1 uM incubated for 60 mins; format: ADME, Microsome; settings: read-out: Stability
# Method in brief: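 Incubation at 1 μM with human liver microsomes (0.3 mg/mL), 0 and 60 min; percent parent remaining at 60 min.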
# Mus musculus [13] = assay: Anticolitis activity in TNBS-induced C57Bl6 mouse experimental colitis model assessed as MPO activity at 10 mg/kg, ip qd dosed 3 days before colitis induction (reference value: 73.7%) score); format: functional; settings: route intraperitoneal; method in brief: as §2
# [14] = target: MDR1 (ABCB1, P-glycoprotein) (Homo sapiens, UniProt P08183); assay: Inhibition of MDR1 expressed in MDCK2 cells at 10 uM by calcein AM accumulation assay; format: cell-based, MDCK-II; settings: dog, MDCK2 cells expressing MDR1, probe calcein AM
# Method in brief: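 P-gp interaction tested in MDR1-MDCKII cells via cellular uptake of calcein AM.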
# Mus musculus [15] = assay: Effect on IL-1beta mRNA expression in TNBS-induced C57Bl6 mouse experimental colitis model at 10 mg/kg, ip qd dosed 3 days before colitis induction by real-time PCR method; format: functional, organism-based; parameters: dose 10 mg/kg; method in brief: as §2
# T2 sequence (P34972 whole entry): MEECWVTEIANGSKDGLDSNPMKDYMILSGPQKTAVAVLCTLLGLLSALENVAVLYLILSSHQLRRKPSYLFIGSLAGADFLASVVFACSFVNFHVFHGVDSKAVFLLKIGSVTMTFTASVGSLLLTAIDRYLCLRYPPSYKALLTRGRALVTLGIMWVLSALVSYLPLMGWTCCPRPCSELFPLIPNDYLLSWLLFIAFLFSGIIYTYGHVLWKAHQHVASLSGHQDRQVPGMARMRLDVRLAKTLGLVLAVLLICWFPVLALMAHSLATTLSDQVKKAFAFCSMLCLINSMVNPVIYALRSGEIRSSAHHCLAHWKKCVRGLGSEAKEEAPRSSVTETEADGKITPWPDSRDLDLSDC
# T1 sequence (P21554 whole entry): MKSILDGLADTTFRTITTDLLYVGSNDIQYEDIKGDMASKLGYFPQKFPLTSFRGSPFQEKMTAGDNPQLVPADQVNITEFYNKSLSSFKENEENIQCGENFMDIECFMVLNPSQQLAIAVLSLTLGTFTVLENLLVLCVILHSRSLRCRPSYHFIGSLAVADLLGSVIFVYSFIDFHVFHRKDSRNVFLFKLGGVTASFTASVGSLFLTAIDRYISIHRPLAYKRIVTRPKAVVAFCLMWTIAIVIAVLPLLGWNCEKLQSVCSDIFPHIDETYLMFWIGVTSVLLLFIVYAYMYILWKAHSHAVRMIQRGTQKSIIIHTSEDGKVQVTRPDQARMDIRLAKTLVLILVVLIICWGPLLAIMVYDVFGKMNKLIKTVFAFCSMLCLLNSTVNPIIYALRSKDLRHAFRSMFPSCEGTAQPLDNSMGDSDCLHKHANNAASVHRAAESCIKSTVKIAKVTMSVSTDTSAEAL
# Sequence of MDR1 (ABCB1, P-glycoprotein) (P08183 whole entry): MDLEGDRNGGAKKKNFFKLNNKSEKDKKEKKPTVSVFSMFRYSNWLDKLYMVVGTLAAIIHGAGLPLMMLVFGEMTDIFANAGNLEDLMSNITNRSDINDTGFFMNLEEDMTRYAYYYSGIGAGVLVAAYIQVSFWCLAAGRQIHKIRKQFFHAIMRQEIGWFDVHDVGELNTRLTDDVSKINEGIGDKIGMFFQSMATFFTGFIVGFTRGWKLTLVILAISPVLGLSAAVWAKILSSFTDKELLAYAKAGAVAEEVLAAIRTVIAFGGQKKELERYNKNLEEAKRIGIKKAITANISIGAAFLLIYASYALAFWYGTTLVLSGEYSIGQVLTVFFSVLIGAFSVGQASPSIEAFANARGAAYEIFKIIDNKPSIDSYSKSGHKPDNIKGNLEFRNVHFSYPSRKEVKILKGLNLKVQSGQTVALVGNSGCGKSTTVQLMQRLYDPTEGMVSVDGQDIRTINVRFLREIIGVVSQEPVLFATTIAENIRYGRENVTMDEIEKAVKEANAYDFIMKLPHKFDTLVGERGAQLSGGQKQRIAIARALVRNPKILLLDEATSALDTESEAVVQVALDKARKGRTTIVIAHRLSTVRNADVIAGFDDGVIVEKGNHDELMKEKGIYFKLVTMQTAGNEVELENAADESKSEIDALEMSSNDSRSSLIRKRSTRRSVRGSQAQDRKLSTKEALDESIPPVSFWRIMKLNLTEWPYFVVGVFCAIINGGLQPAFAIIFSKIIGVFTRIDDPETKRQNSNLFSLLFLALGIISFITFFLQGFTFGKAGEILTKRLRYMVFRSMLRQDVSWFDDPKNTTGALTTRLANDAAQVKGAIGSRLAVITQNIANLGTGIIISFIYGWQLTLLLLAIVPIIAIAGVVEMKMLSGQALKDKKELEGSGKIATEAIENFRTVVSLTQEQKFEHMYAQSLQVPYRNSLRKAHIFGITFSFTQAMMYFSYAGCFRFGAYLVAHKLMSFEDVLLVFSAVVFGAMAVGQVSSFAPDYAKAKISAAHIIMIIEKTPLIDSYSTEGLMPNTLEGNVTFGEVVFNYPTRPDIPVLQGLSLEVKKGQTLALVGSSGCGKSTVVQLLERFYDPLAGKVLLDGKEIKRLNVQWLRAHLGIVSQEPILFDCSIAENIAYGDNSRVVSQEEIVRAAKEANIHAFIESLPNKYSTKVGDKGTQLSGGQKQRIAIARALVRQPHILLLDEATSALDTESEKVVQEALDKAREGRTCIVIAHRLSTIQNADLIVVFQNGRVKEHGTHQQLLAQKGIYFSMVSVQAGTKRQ
SMILES,Ki (Cannabinoid receptor 1 [1]),EC50 (Cannabinoid receptor 2 [2]),Activity (Cannabinoid receptor 1 [3]),Activity (Cannabinoid receptor 2 [4]),Ki (Cannabinoid receptor 2 [5]),Activity (Mus musculus [6]),other results
CCCCCn1cc(C(=O)Nc2ccccc2)c(=O)cc1C(C)(C)C,87.9 nM,8.3 nM,> 60%,> 60%,9.2 nM,,
CCCCCn1cc(C(=O)NCC23CC4CC(CC(C4)C2)C3)c(=O)cc1C(C)(C)C,> 1000 nM,49.2 nM,> 60%,> 60%,10.2 nM,62.2%,
COC(Cn1cc(C(=O)NC23CC4CC(CC(C4)C2)C3)c(=O)cc1C)OC,,,> 60%,> 60%,> 1000 nM,,
CCCCCn1cc(C(=O)NC(C)C23CC4CC(CC(C4)C2)C3)c(=O)cc1C(C)(C)C (racemic),548 nM,47.1 nM,> 60%,> 60%,9 nM,60%,
CCCCCn1cc(C(=O)NC(C)C)c(=O)cc1C,,,> 60%,> 60%,> 1000 nM,,
COCCCn1cc(C(=O)NC23CC4CC(CC(C4)C2)C3)c(=O)cc1C,,,> 60%,> 60%,> 1000 nM,,
CCCCCn1cc(C(=O)NC23CC4CC(CC(C4)C2)C3)c(=O)c(-c2cccc(C(C)=O)c2)c1C,,,> 60%,> 60%,> 1000 nM,,
Cc1cc(=O)c(C(=O)NC23CC4CC(CC(C4)C2)C3)cn1CCCC(F)(F)F,> 1000 nM,17.3 nM,> 60%,> 60%,0.28 nM,65.1%,Ratio Ki (Homo sapiens): > 3570
CCCCCn1cc(C(=O)NC23CC4CC(CC(C4)C2)C3)c(=O)c(-c2ccncc2)c1C,> 1000 nM,114 nM,> 60%,> 60%,36.5 nM,61.4%,"microsomal CLint at 1 µM [7]: > 200 µL/min/mg; Activity (Mus musculus [8]): 3.1; Activity (Mus musculus [9]): inactive; fraction unbound [10]: 0.07; Papp A→B at 1 h, 10 µM [11]: 49.9 ×10⁻⁶ cm/s; remaining at 1 h, 1 µM [12]: 1%; Ratio Ki (Homo sapiens): > 10; Activity (Mus musculus [13]): 34.1%; inhibition at 10 µM [14]: 33.7%; Activity (Mus musculus [15]): inactive"
CCCCCn1cc(C(=O)NC23CC4CC(CC(C4)C2)C3)c(=O)c(-c2cccc(C#N)c2)c1C,,,> 60%,> 60%,> 1000 nM,,
CCCCCn1cc(C(=O)NC23CC4CC(CC(C4)C2)C3)c(=O)c(I)c1C,193 nM,11.9 nM,> 60%,> 60%,20.8 nM,,
CCCCCn1cc(C(=O)NC2C3CC4CC(C3)CC2C4)c(=O)cc1C (stereo unspecified),> 1000 nM,38.4 nM,> 60%,> 60%,0.26 nM,74.9%,Ratio Ki (Homo sapiens): > 3850
CCCCCn1cc(C(=O)NC(C)C23CC4CC(CC(C4)C2)C3)c(=O)cc1C (racemic),> 1000 nM,84.2 nM,> 60%,> 60%,6.4 nM,74.9%,Ratio Ki (Homo sapiens): > 10
CCCCCn1cc(C(=O)NCC23CC4CC(CC(C4)C2)C3)c(=O)cc1C,> 1000 nM,53.1 nM,> 60%,> 60%,15.2 nM,55.9%,Ratio Ki (Homo sapiens): > 10
Cc1cc(=O)c(C(=O)NC23CC4CC(CC(C4)C2)C3)cn1CC1CCOCC1,> 1000 nM,47.4 nM,> 60%,> 60%,24.1 nM,66.3%,Ratio Ki (Homo sapiens): > 10
Cc1cc(=O)c(C(=O)NC23CC4CC(CC(C4)C2)C3)cn1CCC1CCOCC1,,,> 60%,> 60%,196 nM,,
CCCCCn1cc(C(=O)NC23CC4CC(CC(C4)C2)C3)c(=O)c(-c2ccccc2)c1C,,,> 60%,> 60%,189 nM,,
Cc1cc(=O)c(C(=O)NC23CC4CC(CC(C4)C2)C3)cn1CC1OCCO1,,,> 60%,> 60%,> 1000 nM,,
C/C=C\n1cc(C(=O)NC23CC4CC(CC(C4)C2)C3)c(=O)cc1C,,,> 60%,> 60%,> 1000 nM,,
CCCCCn1cc(C(=O)NC2C3CC4CC(C3)CC2C4)c(=O)cc1C(C)(C)C (stereo unspecified),562 nM,452 nM,> 60%,> 60%,9.6 nM,51.5%,
CCCCCn1cc(C(=O)NC23CC4CC(CC(C4)C2)C3)c(=O)c(-c2ccc(C)cc2)c1C,,,> 60%,> 60%,> 1000 nM,,
CCCCCn1cc(C(=O)NC23CC4CC(CC(C4)C2)C3)c(=O)c(C2CC2)c1C,105 nM,88.5 nM,> 60%,> 60%,13.4 nM,,
CCCCCn1cc(C(=O)NC23CC4CC(CC(C4)C2)C3)c(=O)cc1C(C)(C)C,,,,,,19.3%,"microsomal CLint at 1 µM [7]: > 200 µL/min/mg; fraction unbound [10]: 0.01; Papp A→B at 1 h, 10 µM [11]: 9.8 ×10⁻⁶ cm/s; remaining at 1 h, 1 µM [12]: 1%; inhibition at 10 µM [14]: 94.5%"
CCCCCn1cc(C(=O)NC23CC4CC(CC(C4)C2)C3)c(=O)c(-c2ccc(CC)cc2)c1C,> 1000 nM,39.9 nM,> 60%,> 60%,54.3 nM,,
CCCCCn1cc(C(=O)NN2CCCCC2)c(=O)cc1C,,,> 60%,> 60%,> 1000 nM,,
CCCCCn1cc(C(=O)NCC2CC2)c(=O)cc1C,,,> 60%,> 60%,> 1000 nM,,
CCCCCn1cc(C(=O)NCC2CC2)c(=O)cc1C(C)(C)C,176 nM,27.8 nM,> 60%,> 60%,14.1 nM,74.9%,Ratio Ki (Homo sapiens): > 10
CCCCCn1cc(C(=O)NC2CCCCC2)c(=O)cc1C,> 1000 nM,49.9 nM,> 60%,> 60%,24.4 nM,74.9%,Ratio Ki (Homo sapiens): > 10
CCCCCn1cc(C(=O)Nc2ccccc2)c(=O)cc1C,,,> 60%,> 60%,> 1000 nM,,
Cc1cc(=O)c(C(=O)NC23CC4CC(CC(C4)C2)C3)cn1CCC1OCCO1,,,> 60%,> 60%,> 1000 nM,,
